Measurements reported in ChEMBL document CHEMBL1221221, “Discovering chemical modifiers of oncogene-regulated hematopoietic differentiation” (Nat Chem Biol, 2009).
Activity calls are given as the source filed them. The rule behind the calls is not given here.

Key:
Danio rerio [1] = species: Danio rerio; experiment: Inhibition of heat-induced AML1-ETO protein expression in heterozygous transgenic zebrafish embryo by Western blot analysis; type: functional, organism-based
Summary of the method: (§1)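 Heterozygous Tg(hsp:AML1-ETO) embryos, bred from homozygous transgenic × wild-type crosses, were heat-treated at 39−40 °C for 1 h to induce AE. Lysates were Western blotted with anti-AML1 antibody for AE and also probed for Hsp70, with Akt as the loading reference. Controls were DMSO vehicle, heat-treated wild-type embryos, and unheated transgenic embryos.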

Danio rerio [2] = species: Danio rerio; experiment: Inhibition of Hsp70 expression in heterozygous transgenic zebrafish embryo at 0.15 uM by Western blot analysis; type: functional, organism-based; summary of the method: as §1
Danio rerio [3] = species: Danio rerio; experiment: Inhibition of heat-induced AML1-ETO protein expression in heterozygous transgenic zebrafish embryo at 0.15 uM by Western blot analysis; type: functional, organism-based; summary of the method: as §1
[4] = target: Glycogen synthase kinase 3 beta (Danio rerio) (UniProt Q9YH60); experiment: Inhibition of GSK-3-beta-mediated activation of […] signaling in heat-stimulated heterozygous transgenic zebrafish embryo assessed as down-regulation of gata1 gene expression at 0.5 uM by in-situ hybridization analysis
Summary of the method: (§2)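 Heterozygous Tg(hsp:AML1-ETO) embryos exposed to the GSK-3β inhibitor from 14 hpf, after gastrulation, then given a mild heat treatment (37 °C, 1 h) or none. DMSO vehicle control. In situ hybridization for gata1 or mpo. Scored as numbers of embryos showing gata1 downregulation or mpo upregulation.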

[5] = target: Glycogen synthase kinase 3 beta (Danio rerio) (UniProt Q9YH60); experiment: Inhibition of GSK-3-beta-mediated activation of […] signaling in heat-stimulated heterozygous transgenic zebrafish embryo assessed as upregulation of MPO gene expression at 0.5 uM by in-situ hybridization analysis; summary of the method: as §2
Danio rerio [6] = species: Danio rerio; experiment: Effect on gross morphology of heterozygous transgenic zebrafish embryo at 0.5 uM; type: ADME, organism-based; details: in vivo
[7] = target: Glycogen synthase kinase 3 beta (Danio rerio) (UniProt Q9YH60); experiment: Inhibition of GSK-3-beta-mediated activation of […] signaling in heterozygous transgenic zebrafish embryo assessed as effect on gata1 gene expression at 0.5 uM by in-situ hybridization analysis; summary of the method: as §2
[8] = target: Glycogen synthase kinase 3 beta (Danio rerio) (UniProt Q9YH60); experiment: Inhibition of GSK-3-beta-mediated activation of […] signaling in heterozygous transgenic zebrafish embryo assessed as effect on MPO gene expression at 0.5 uM by in-situ hybridization analysis; summary of the method: as §2
Danio rerio [9] = species: Danio rerio; experiment: Inhibition of AML1-ETO protein translation in heterozygous transgenic zebrafish assessed as suppression of phenotype appearance; type: functional, organism-based
Summary of the method: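 Heterozygous Tg(hsp:AML1-ETO) embryos were dechorionated with pronase at 12−16 hpf and kept in E3 buffer, five per well. Compound was added at 20 μM final. One hour later, AE expression was induced by heat shock at 40 °C for 1 h, followed by 90 min at 28.5 °C. Embryos were then fixed and gata1 in situ hybridization was scored in the posterior blood islands.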

Danio rerio [10] = species: Danio rerio; details: 40 uM
Danio rerio [11] = species: Danio rerio; details: 40 uM; remark: listed apart in the source
Danio rerio [12] = species: Danio rerio; experiment: Inhibition of Hsp70 expression in heterozygous transgenic zebrafish embryo at 0.5 uM by Western blot analysis; type: functional, organism-based
Summary of the method: (§3)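 Heterozygous Tg(hsp:AML1-ETO) embryos treated with compound or DMSO and heat-treated to induce transgene expression. Lysates examined by Western blot with anti-AML1 antibody for AML1-ETO, and also probed for Hsp70. Akt used as loading reference. Controls were heat-treated wild-type embryos and unheated transgenic embryos.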

Danio rerio [13] = species: Danio rerio; details: 40 uM; remark: listed apart in the source
Danio rerio [14] = species: Danio rerio; experiment: Inhibition of heat-induced AML1-ETO protein expression in heterozygous transgenic zebrafish embryo at 0.5 uM by Western blot analysis; type: functional, organism-based; summary of the method: as §3
Danio rerio [15] = species: Danio rerio; details: 40 uM; remark: listed apart in the source
Danio rerio [16] = species: Danio rerio; experiment: Inhibition of COX2 in heat-stimulated heterozygous transgenic zebrafish embryo assessed as MPO-positive granulocytic cell accumulation at 25 uM by in situ hybridization analysis
Summary of the method: (§4)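 Heterozygous Tg(hsp:AML1-ETO) embryos given heat treatment at 39−40 °C for 1 h at 16−18 hpf. Compound added in DMSO right at the end of heat treatment, with or without PGE2 (20 μM). Embryos fixed at 36−40 hpf for mpo in situ hybridization of granulocytic cells. Scored as counts of embryos showing the phenotype; unheated transgenic embryos also tested.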

Danio rerio [17] = species: Danio rerio; experiment: Inhibition of COX2-mediated decrease in gata1 expression in heterozygous transgenic zebrafish embryo assessed as restoration of gata1 level at 25 uM by in-situ hybridization analysis
Summary of the method: (§5)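 Heterozygous Tg(hsp:AML1-ETO) embryos from homozygous × wild-type crosses. Compound added in DMSO 1 h before heat treatment at 39−40 °C for 1 h at 16−18 hpf. Embryos fixed 90 min after heat treatment, then whole-mount in situ hybridization for gata1 in posterior blood islands. Scored as counts of embryos showing the phenotype. DMSO vehicle control; unheated transgenic embryos for comparison.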

Danio rerio [18] = species: Danio rerio; experiment: Inhibition of COX2 in heat-stimulated heterozygous transgenic zebrafish embryo assessed as MPO-positive granulocytic cell accumulation at 25 uM by in situ hybridization analysis in presence of PGE2; summary of the method: as §4
Danio rerio [19] = species: Danio rerio; experiment: Inhibition of COX2 in heterozygous transgenic zebrafish embryo assessed as MPO-positive granulocytic cell accumulation at 25 uM by in situ hybridization analysis; summary of the method: as §4
Danio rerio [20] = species: Danio rerio; experiment: Inhibition of COX2-mediated decrease in gata1 expression in heat-stimulated heterozygous transgenic zebrafish embryo assessed as restoration of gata1 level at 25 uM by in-situ hybridization analysis; summary of the method: as §5
Danio rerio [21] = species: Danio rerio; experiment: Inhibition of COX2 in heterozygous transgenic zebrafish embryo assessed as MPO-positive granulocytic cell accumulation at 20 uM by in situ hybridization analysis; summary of the method: as §4
Danio rerio [22] = species: Danio rerio; experiment: Inhibition of COX2 in heat-stimulated heterozygous transgenic zebrafish embryo assessed as MPO-positive granulocytic cell accumulation at 20 uM by in situ hybridization analysis; summary of the method: as §4
Danio rerio [23] = species: Danio rerio; experiment: Inhibition of COX2 in heat-stimulated heterozygous transgenic zebrafish embryo assessed as MPO-positive granulocytic cell accumulation at 20 uM by in situ hybridization analysis in presence of PGE2; summary of the method: as §4
Danio rerio [24] = species: Danio rerio; experiment: Inhibition of COX2-mediated decrease in gata1 expression in heterozygous transgenic zebrafish embryo assessed as restoration of gata1 level at 20 uM by in-situ hybridization analysis; summary of the method: as §5
Danio rerio [25] = species: Danio rerio; experiment: Inhibition of COX2-mediated decrease in gata1 expression in heat-stimulated heterozygous transgenic zebrafish embryo assessed as restoration of gata1 level at 20 uM by in-situ hybridization analysis; summary of the method: as §5
Danio rerio [26] = species: Danio rerio; experiment: Effect on scl gene expression in wild type zebrafish embryo at 20 uM treated 14 hrs post fertilization by in-situ hybridization analysis; type: functional, organism-based
Danio rerio [27] = species: Danio rerio; experiment: Effect on gata1 gene expression in wild type zebrafish embryo at 20 uM treated 14 hrs post fertilization by in-situ hybridization analysis; type: functional, organism-based
Danio rerio [28] = species: Danio rerio; experiment: Induction of AML1-ETO protein translation in 37 degC heat-stimulated heterozygous transgenic zebrafish assessed as phenotype appearance after 1 hr by in-situ hybridization analysis; type: functional, organism-based
Danio rerio [29] = species: Danio rerio; experiment: Effect on l-plastin gene expression in wild type zebrafish embryo at 20 uM treated 14 hrs post fertilization by in-situ hybridization analysis; type: functional, organism-based
Danio rerio [30] = species: Danio rerio; experiment: Upregulation of MPO gene expression in 39 to 40 degC heat-stimulated heterozygous transgenic zebrafish embryo after 1 hr by in-situ hybridization analysis; type: functional, organism-based
Danio rerio [31] = species: Danio rerio; experiment: Induction of MPO-positive granulocytic cell accumulation in heat-stimulated heterozygous transgenic zebrafish embryo; type: functional, organism-based
Danio rerio [32] = species: Danio rerio; experiment: Downregulation of gata1 gene expression in 39 to 40 degC heat-stimulated heterozygous transgenic zebrafish embryo after 1 hr by in-situ hybridization analysis; type: functional, organism-based
Danio rerio [33] = species: Danio rerio; experiment: Effect on MPO gene expression in wild type zebrafish embryo at 20 uM treated 14 hrs post fertilization by in-situ hybridization analysis; type: functional, organism-based
Danio rerio [34] = species: Danio rerio; experiment: Induction of AML1-ETO protein translation in 39 to 40 degC heat-stimulated heterozygous transgenic zebrafish assessed as phenotype appearance after 1 hr by in-situ hybridization analysis; type: functional, organism-based

Chain of Glycogen synthase kinase 3 beta (Danio rerio) (Q9YH60 as listed by the source): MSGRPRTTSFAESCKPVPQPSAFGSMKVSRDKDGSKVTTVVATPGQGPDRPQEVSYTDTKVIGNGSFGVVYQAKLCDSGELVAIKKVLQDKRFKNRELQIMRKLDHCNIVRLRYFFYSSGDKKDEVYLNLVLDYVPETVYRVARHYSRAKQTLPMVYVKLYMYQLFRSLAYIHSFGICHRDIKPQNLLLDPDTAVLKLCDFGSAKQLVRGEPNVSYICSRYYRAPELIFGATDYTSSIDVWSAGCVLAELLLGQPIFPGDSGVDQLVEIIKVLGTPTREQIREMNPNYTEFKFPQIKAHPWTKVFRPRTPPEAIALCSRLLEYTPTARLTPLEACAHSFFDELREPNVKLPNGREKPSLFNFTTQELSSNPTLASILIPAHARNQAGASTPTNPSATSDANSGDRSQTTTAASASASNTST

COc1ccc2c(c1)O[C@@H]1COc3cc(OC)c(OC)cc3[C@@H]1C2=O
inhibition of AML1-ETO protein expression (active/not active) (Danio rerio [1]): Active

O=c1oc2ccccc2c(O)c1Cc1c(O)c2ccccc2oc1=O
inhibition of AML1-ETO protein expression (active/not active) (Danio rerio [1]): inactive

C=C(C)[C@H]1Cc2c(ccc3c2O[C@@H]2COc4cc(OC)c(OC)cc4[C@@H]2C3=O)O1
inhibition (Danio rerio [2]): Active
inhibition (Danio rerio [3]): Active

O=C1Nc2cc(Br)ccc2/C1=C1/Nc2ccccc2/C1=N\O [6BIO]
inhibition [4]: Active
inhibition [5]: Active
Activity (Danio rerio [6]): Toxic
inhibition [7]: Active
inhibition [8]: Active

C[C@@H]1C[C@@H]([C@H](O)CC2CC(=O)NC(=O)C2)C(=O)[C@@H](C)C1
Imax (Danio rerio [9]): Active
inhibition (Danio rerio [2]): Active

CS(=O)(=O)Nc1ccc([N+](=O)[O-])cc1Oc1ccccc1
inhibition (Danio rerio [10]): Active
inhibition (Danio rerio [11]): inactive
inhibition (Danio rerio [12]): inactive
inhibition (Danio rerio [13]): inactive
inhibition (Danio rerio [14]): inactive
inhibition (Danio rerio [15]): inactive

CS(=O)(=O)Nc1ccc([N+](=O)[O-])cc1OC1CCCCC1
inhibition (Danio rerio [16]): Active
inhibition (Danio rerio [17]): inactive
inhibition (Danio rerio [18]): inactive
inhibition (Danio rerio [19]): inactive
inhibition (Danio rerio [20]): Active

COc1ccc2c(c1)c(CC(=O)O)c(C)n2C(=O)c1ccc(Cl)cc1
inhibition (Danio rerio [21]): inactive
inhibition (Danio rerio [22]): Active
inhibition (Danio rerio [23]): inactive
inhibition (Danio rerio [24]): inactive
inhibition (Danio rerio [25]): Active

Oc1ccc(Cl)cc1Cc1cc(Cl)ccc1O
inhibition of AML1-ETO protein expression (active/not active) (Danio rerio [1]): Active

CCCCC[C@H](O)/C=C/[C@H]1[C@H](O)CC(=O)[C@@H]1C/C=C\CCCC(=O)O
Activity (Danio rerio [26]): inactive
Activity (Danio rerio [27]): inactive
inhibition (Danio rerio [28]): Active
Activity (Danio rerio [29]): inactive
inhibition (Danio rerio [30]): inactive
Activity (Danio rerio [31]): Active
inhibition (Danio rerio [32]): inactive
Activity (Danio rerio [33]): inactive
Activity (Danio rerio [34]): Active

CC(/C=C/C(=O)NO)=C\[C@@H](C)C(=O)c1ccc(N(C)C)cc1
inhibition (Danio rerio [12]): inactive
inhibition (Danio rerio [14]): inactive

Oc1c(Cl)cc(Cl)cc1Sc1cc(Cl)cc(Cl)c1O
inhibition of AML1-ETO protein expression (active/not active) (Danio rerio [1]): Active
